Measured values published in ChEMBL document CHEMBL3525985, “Regiospecificity and stereospecificity of human UDP-glucuronosyltransferases in the glucuronidation of estriol, 16-epiestriol, 17-epiestriol, and 13-epiestradiol” (Drug Metab Dispos, 2013).
Blank lines part the entries; values can stand above or below the compound they belong to.

Tests used:
Type in all cases: ADME
Liver microsome [1] = test: Drug metabolism in human liver microsomes assessed as 17-epiestriol-3-glucuronide formation after 15 to 60 mins by Michaelis-Menten equation analysis in presence of UDPGA
Procedure, shortened: (§1)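 Pooled human liver microsomes (30 donors), 0.5 or 10 µg, with alamethicin at 5% of total protein. Incubated with 50 mM phosphate pH 7.4, 10 mM MgCl₂, 5 mM UDPGA and 10% DMSO for 15–60 min at 37°C. Each glucuronide regioisomer quantified by HPLC, in triplicate, with substrate consumption at or below 10%.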

[2] = Drug metabolism in human intestine microsomes assessed as 17-epiestriol-3-glucuronide formation after 15 to 60 mins by Michaelis-Menten equation analysis in presence of UDPGA
Procedure, shortened: as §1, with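 “intestine” for “liver”, “(6” for “(30”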

[3] = target: T1, UDP-glucuronosyltransferase 1A10 (Homo sapiens, UniProt Q9HAW8, F93G); test: Drug metabolism assessed as human UGT1A10 F93G mutant-mediated 13-epiestradiol-3-glucuronide formation at 200 uM after 15 to 60 mins by HPLC analysis in presence of UDPGA
Procedure, shortened: (§2)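 Screening at a single substrate concentration of 200 μM, in triplicate. The reaction used 5 or 50 µg of UGT-enriched insect cell membranes in 50 mM phosphate pH 7.4 with 10 mM MgCl₂ and 5 mM UDPGA, 10% final DMSO. Incubation was 15–60 min at 37°C. Perchloric acid stopped the reaction and supernatants were analysed by HPLC. Controls lacked UDPGA. Rates were normalized to relative UGT expression level.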

Liver microsome [4] = test: Drug metabolism in human liver microsomes assessed as 16-epiestriol-3-glucuronide formation after 15 to 60 mins by Michaelis-Menten equation analysis in presence of UDPGA; procedure, shortened: as §1
[5] = Drug metabolism in human intestine microsomes assessed as 16-epiestriol-16-glucuronide formation after 15 to 60 mins by Michaelis-Menten equation analysis in presence of UDPGA
Procedure, shortened: as §1, with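 “intestine” for “liver”, “(6” for “(30”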

[6] = target: T2, UDP-glucuronosyltransferase 1A8 (Homo sapiens, UniProt Q9HAW9); test: Drug metabolism assessed as recombinant human C-terminal His-tagged UGT1A8-mediated estradiol-3-glucuronide formation at 200 uM after 15 to 60 mins by HPLC analysis in presence of UDPGA; settings: recombinant enzyme; procedure, shortened: as §2
T2 sequence (Q9HAW9 whole entry): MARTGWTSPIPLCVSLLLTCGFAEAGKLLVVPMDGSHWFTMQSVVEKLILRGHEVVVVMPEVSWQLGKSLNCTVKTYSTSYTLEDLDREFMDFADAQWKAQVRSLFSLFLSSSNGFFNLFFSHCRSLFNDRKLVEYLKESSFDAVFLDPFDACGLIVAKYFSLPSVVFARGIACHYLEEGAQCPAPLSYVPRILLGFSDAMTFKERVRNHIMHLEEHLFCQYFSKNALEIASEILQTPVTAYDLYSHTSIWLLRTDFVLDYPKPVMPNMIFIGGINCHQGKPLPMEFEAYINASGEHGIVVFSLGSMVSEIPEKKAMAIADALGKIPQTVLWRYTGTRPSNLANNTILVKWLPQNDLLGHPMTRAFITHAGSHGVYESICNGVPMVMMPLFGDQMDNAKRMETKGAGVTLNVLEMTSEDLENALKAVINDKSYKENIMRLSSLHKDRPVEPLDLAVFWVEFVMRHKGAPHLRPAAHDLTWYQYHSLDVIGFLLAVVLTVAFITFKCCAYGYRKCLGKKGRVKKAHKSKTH

[7] = target: T1, UDP-glucuronosyltransferase 1A10; test: Drug metabolism assessed as human UGT1A10 F93G mutant-mediated estradiol-3-glucuronide formation at 200 uM after 15 to 60 mins by HPLC analysis in presence of UDPGA; procedure, shortened: as §2
Liver microsome [8] = test: Drug metabolism in human liver microsomes assessed as estriol-3-glucuronide formation after 15 to 60 mins by Michaelis-Menten equation analysis in presence of UDPGA; procedure, shortened: as §1
[9] = target: T3, UDP-glucuronosyltransferase 2B7 (Homo sapiens, UniProt P16662); test: Drug metabolism assessed as recombinant human C-terminal His-tagged UGT2B7-mediated estriol-16-glucuronide formation after 15 to 60 mins by Michaelis-Menten equation analysis in presence of UDPGA; settings: recombinant enzyme
T3 sequence (P16662 whole entry): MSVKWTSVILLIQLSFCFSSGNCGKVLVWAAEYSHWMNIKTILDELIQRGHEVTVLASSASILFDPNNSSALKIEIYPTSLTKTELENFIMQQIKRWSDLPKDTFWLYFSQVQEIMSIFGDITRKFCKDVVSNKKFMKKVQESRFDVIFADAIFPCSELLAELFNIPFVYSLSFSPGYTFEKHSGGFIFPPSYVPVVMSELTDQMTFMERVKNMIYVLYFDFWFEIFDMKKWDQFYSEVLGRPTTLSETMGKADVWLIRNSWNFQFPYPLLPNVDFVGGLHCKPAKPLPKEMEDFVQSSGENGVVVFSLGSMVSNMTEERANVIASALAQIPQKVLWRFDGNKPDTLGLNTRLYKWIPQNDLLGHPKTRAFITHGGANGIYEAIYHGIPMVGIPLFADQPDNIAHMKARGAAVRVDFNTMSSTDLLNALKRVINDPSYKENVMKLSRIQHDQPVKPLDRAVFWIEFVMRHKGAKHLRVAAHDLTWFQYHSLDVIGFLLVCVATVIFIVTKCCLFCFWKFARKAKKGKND
Procedure, shortened: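 Kinetics with His-tagged UGT-enriched insect-cell membranes (5 or 50 µg): aglycone 0.2–300 µM in 10% DMSO, 5 mM UDPGA, 10 mM MgCl₂, 50 mM phosphate pH 7.4, 15–60 min at 37°C. Substrate consumption kept at or below 10%. Glucuronides quantified by HPLC in triplicate, rates normalized to expression, and data fitted to Michaelis-Menten.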

T1 sequence (Q9HAW8 26-530 F93G limits assumed): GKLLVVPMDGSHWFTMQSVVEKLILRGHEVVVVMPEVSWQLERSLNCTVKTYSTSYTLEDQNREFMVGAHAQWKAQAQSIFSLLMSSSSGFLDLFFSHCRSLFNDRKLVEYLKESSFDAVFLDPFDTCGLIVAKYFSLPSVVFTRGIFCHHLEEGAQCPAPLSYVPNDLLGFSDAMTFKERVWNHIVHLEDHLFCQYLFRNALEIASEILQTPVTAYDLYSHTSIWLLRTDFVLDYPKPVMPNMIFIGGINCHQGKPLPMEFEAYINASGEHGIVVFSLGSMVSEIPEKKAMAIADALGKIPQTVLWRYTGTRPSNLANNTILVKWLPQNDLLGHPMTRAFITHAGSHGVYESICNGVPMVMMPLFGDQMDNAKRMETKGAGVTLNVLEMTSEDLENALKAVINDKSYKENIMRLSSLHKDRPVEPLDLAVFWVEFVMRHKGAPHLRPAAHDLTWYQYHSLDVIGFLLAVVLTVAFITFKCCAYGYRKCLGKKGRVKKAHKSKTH

Km (Liver microsome [4]): 2380 µM
Vmax (Liver microsome [4]): 569 pmol/min/mg
Km [5]: 43 µM
Vmax [5]: 1480 pmol/min/mg
SMILES: C[C@]12CC[C@@H]3c4ccc(O)cc4CC[C@H]3[C@@H]1C[C@H](O)[C@@H]2O [EPIESTRIOL]

Drug metabolism [6]: metabolite_detected
Drug metabolism [7]: metabolite_detected
SMILES: C[C@]12CC[C@@H]3c4ccc(O)cc4CC[C@H]3[C@@H]1CC[C@@H]2O [ESTRADIOL]

Km (Liver microsome [8]): 313 µM
Vmax (Liver microsome [8]): 95 pmol/min/mg
Drug metabolism [9]: 1200 pmol/min/mg
SMILES: C[C@]12CC[C@@H]3c4ccc(O)cc4CC[C@H]3[C@@H]1C[C@@H](O)[C@@H]2O [ESTRIOL]

Continued, compound first:

SMILES: C[C@]12CC[C@@H]3c4ccc(O)cc4CC[C@H]3[C@@H]1C[C@@H](O)[C@H]2O
Km (Liver microsome [1]): 380 µM
Vmax (Liver microsome [1]): 805 pmol/min/mg
Km [2]: 251 µM
Vmax [2]: 1239 pmol/min/mg

SMILES: C[C@@]12CC[C@@H]3c4ccc(O)cc4CC[C@H]3[C@@H]1CC[C@@H]2O
Drug metabolism [3]: metabolite_detected
